Screening results from PubChem BioAssay.
bovine MsrA act: activators of bovine methionine sulfoxide reductase A. activation, % at 10.6 µM. 0.3% of 360,000 active. purified bovine MsrA, absorbance read-out. AID 602163; in the data active means activation above about 7.5%;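 further: 0% = vehicle and 100% = reference activator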
NR1D1 modulator: Rev-erb alpha (human) modulation | AID 1259318 | 0.79% of 370,000 active | P20393 | Rev-erbα–FITC-DNA binding, fluorescence polarization, 90 min | activity, % at 10 µM;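 active means activity above about 14%, limit read from the data; passing the limit was not always enough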;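 further: 0% = DMSO wells with 35 nM protein and 100% = DMSO wells with 750 nM protein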
MsrA inhibitor: inhibitors of bovine MsrA; purified bovine MsrA, absorbance read-out; inhibition, % at 15.5 µM; 0.75% of 360,000 active; in the data active means inhibition above about 4.5%;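 further: 0% = vehicle wells with enzyme and 100% = reference inhibitor wells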
ASAP1 GAP inh: blocks human ASAP1-stimulated Arf1 GTP hydrolysis; Q9ULH1; inhibition, % at 16.5 µM; AID 624377; 0.19% of 360,000 active; GDP FP detection; in the data active means inhibition above about 25%;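 further: 0% = vehicle with enzyme and substrate and 100% = no enzyme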
Target sequence (Q9ULH1 325-724 limits assumed): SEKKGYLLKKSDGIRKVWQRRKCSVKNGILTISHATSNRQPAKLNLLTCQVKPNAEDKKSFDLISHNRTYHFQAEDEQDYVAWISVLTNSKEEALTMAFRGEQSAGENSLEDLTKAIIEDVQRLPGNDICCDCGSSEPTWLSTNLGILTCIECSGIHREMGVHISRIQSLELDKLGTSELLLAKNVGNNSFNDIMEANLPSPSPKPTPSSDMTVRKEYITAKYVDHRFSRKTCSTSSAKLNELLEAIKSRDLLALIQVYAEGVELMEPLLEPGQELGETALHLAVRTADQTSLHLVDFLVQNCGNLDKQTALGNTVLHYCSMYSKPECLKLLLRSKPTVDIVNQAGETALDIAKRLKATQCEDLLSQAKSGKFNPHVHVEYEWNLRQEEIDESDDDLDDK
HGIII-sPLA2 inh: Blocks human group III sPLA2 activity; QFRET BODIPY PC-A2 liposome hydrolysis, fluorescence; inhibition, % at 12.2 µM; 0.56% of 370,000 active; AID 743126;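 active means inhibition above mean plus 3 SD of compounds lying within the high and low control bounds, cut at about 19% in these data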;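 further: 0% = median of test compound wells and 100% = no enzyme DMSO wells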
ARFGAP1 inh: inhibitors of rat ARFGAP1; AID 651572; Q62848; Arfgap1-stimulated ARF1 GTP hydrolysis, GDP FP detection; 0.26% of 360,000 active; inhibition, % at 16.5 µM;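 active means inhibition above a per-plate limit, mean inhibition of low control wells plus 3 SD, cut at about 25% in these data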;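 further: 0% = DMSO wells with enzyme and 100% = wells lacking Arfgap1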
Target sequence (Q62848 1-136 limits assumed): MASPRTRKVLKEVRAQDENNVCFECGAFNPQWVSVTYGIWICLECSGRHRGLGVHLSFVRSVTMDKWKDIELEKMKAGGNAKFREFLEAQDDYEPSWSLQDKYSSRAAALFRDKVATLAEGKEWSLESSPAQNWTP
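system = rat Arfgap1 catalytic domain, aa 1-136 | technique = FP, GDP Alexa 633 tracer displaced from anti-GDP antibody, 620/688 nm | compound = one concentration, 16.5 µM, DMSO 1.26% | medium = HEPES-based buffer, pH 7.5 | timing = compound-enzyme preincubation 20 min, reaction 120 min, detection 60 min, 25 °C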
Rev-erbA confirm: Rev-erb alpha (human) modulation, hit confirmation. Rev-erb alpha FITC-DNA binding, fluorescence polarization, 90 min. activation, % at 25 µM. 61% of 3,000 active. shares compounds with NR1D1 modulator. AID 1259319;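 active means activation at or above a set limit, or at least 3 SD above the negative control mean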;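 further: 0% = 35 nM protein with DMSO and 100% = 750 nM protein high control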
RORg counter: affects RORgamma DNA binding in a Rev-erb alpha counter-screen; shares compounds with NR1D1 modulator; purified RORgamma protein-FITC-DNA binding, fluorescence polarization; IC50, µM; 8% of 910 active;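 active means Compounds whose fitted half-maximal concentration for disrupting protein-DNA binding is below 10 micromolar; the record names Rev-erb in its text, so the target is in doubt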
* marks the source's active call; other numbers are inactive results. An excerpt weighted towards active compounds, which were near 2.7% of everything screened.

What do the screens show for `COc1ccc(-c2nn(C)c3sc(C(=O)NCc4ccco4)cc23)cc1OC`?
bovine MsrA act: -1; NR1D1 modulator: 58*; MsrA inhibitor: 1; ASAP1 GAP inh: 0; HGIII-sPLA2 inh: -1; ARFGAP1 inh: 18; Rev-erbA confirm: 52*; RORg counter: inactive

What do the screens show for `O=C(CN1C(=O)c2cccc3cccc1c23)N1CCN(c2cccc(Cl)c2)CC1`?
bovine MsrA act: -3; NR1D1 modulator: 49*; MsrA inhibitor: 1; ASAP1 GAP inh: -2; HGIII-sPLA2 inh: -3; ARFGAP1 inh: -4; Rev-erbA confirm: 27*

What do the screens show for `CC(OC(=O)c1cc2c(ccc3ccccc32)oc1=O)c1nc2ccccc2s1` (stereo not drawn)?
bovine MsrA act: -3; NR1D1 modulator: 54*; MsrA inhibitor: -1; ASAP1 GAP inh: 7; HGIII-sPLA2 inh: -2; ARFGAP1 inh: -1; Rev-erbA confirm: 33*; RORg counter: >40

Results for CC(C)(C)c1ccc(S(=O)(=O)N2CCC(c3cn4ccccc4n3)CC2)cc1 ?
NR1D1 modulator: 5; HGIII-sPLA2 inh: -15

How did CCN(CC)c1ccc(C(=O)OCc2cc(=O)oc3cc(O)ccc23)cc1 do in these assays?
bovine MsrA act: -13; NR1D1 modulator: 33*; MsrA inhibitor: 1; ASAP1 GAP inh: -5; HGIII-sPLA2 inh: -42; ARFGAP1 inh: 12; Rev-erbA confirm: 17*

How did O=C1c2ccccc2C(c2nnnn2Cc2ccccc2)N1Cc1ccc(F)cc1 (stereo not drawn) do in these assays?
bovine MsrA act: -1; NR1D1 modulator: -3; MsrA inhibitor: -1; ASAP1 GAP inh: 15; HGIII-sPLA2 inh: -5; ARFGAP1 inh: 11

Results for Nc1ccc(Cl)c(NC(=O)c2cccs2)c1 ?
bovine MsrA act: 3; NR1D1 modulator: 0; MsrA inhibitor: 0; ASAP1 GAP inh: -6; HGIII-sPLA2 inh: 0; ARFGAP1 inh: -9

Results for CCOC(=O)C1=CCN(S(=O)(=O)c2ccc(Br)cc2)C1c1cccc(Br)c1 (stereo not drawn) ?
NR1D1 modulator: -3; MsrA inhibitor: 1; ASAP1 GAP inh: -5; HGIII-sPLA2 inh: -3; ARFGAP1 inh: -1

How did COc1ccc(Cl)cc1CC1(C)C(=O)Nc2ccc(-c3ccccc3OC)cc21 (stereo not drawn) do in these assays?
bovine MsrA act: -2; NR1D1 modulator: 50*; MsrA inhibitor: 1; ASAP1 GAP inh: 5; HGIII-sPLA2 inh: -6; ARFGAP1 inh: 15; Rev-erbA confirm: 55*; RORg counter: >40

How did Cc1ccccc1N1CCN(CCc2nnc3n2CCCC3)CC1 do in these assays?
NR1D1 modulator: -2

What do the screens show for `CCCCNC(=O)Cn1cnc2sc(C(=O)OCC)c(C)c2c1=O`?
bovine MsrA act: 2; NR1D1 modulator: 35*; MsrA inhibitor: 0; ASAP1 GAP inh: -10; HGIII-sPLA2 inh: -3; ARFGAP1 inh: 7; Rev-erbA confirm: 8

How did CCCCCCCCN1CCS(=O)(=O)N(Cc2ccccc2)C(C(=O)OC)C1 (stereo not drawn) do in these assays?
NR1D1 modulator: 0; HGIII-sPLA2 inh: -5

What do the screens show for `COCC(=O)N1CC[C@H]2[C@@H]1c1cc(-c3cccc(OC)c3)ccc1N(C)[C@H]2CO`?
NR1D1 modulator: 0; HGIII-sPLA2 inh: 7

Results for CC(=O)c1ccc(N2CCN(c3ccc4cc(S(=O)(=O)N5CCC(C)CC5)ccc4n3)CC2)cc1 ?
bovine MsrA act: -2; NR1D1 modulator: 35*; MsrA inhibitor: 0; ASAP1 GAP inh: -5; HGIII-sPLA2 inh: -3; ARFGAP1 inh: -7; Rev-erbA confirm: 45*; RORg counter: >40

How did CCN1/C(=C/C=C/c2oc3ccc(-c4ccccc4)cc3[n+]2CC)Oc2ccc(-c3ccccc3)cc21 do in these assays?
bovine MsrA act: -2; NR1D1 modulator: 139*; MsrA inhibitor: 1; ASAP1 GAP inh: 19; HGIII-sPLA2 inh: -357; ARFGAP1 inh: 8; Rev-erbA confirm: 135*; RORg counter: inactive

How did CCOC(=O)/C(C#N)=C/c1cc2ccccc2nc1N1CCCCC1 do in these assays?
bovine MsrA act: -12; NR1D1 modulator: 43*; MsrA inhibitor: 0; ASAP1 GAP inh: 7; HGIII-sPLA2 inh: 3; ARFGAP1 inh: 1; Rev-erbA confirm: 43*; RORg counter: >40

Results for CCOC(=O)Cc1c(C)nc2c(-c3cccc(Br)c3)cnn2c1C ?
bovine MsrA act: 1; NR1D1 modulator: 4; MsrA inhibitor: 1; ASAP1 GAP inh: -16; HGIII-sPLA2 inh: 4; ARFGAP1 inh: -7

How did COC(=O)C1CN(Cc2cn(Cc3ccc(F)cc3)nn2)CCS(=O)(=O)N1Cc1ccc(OC)cc1 (stereo not drawn) do in these assays?
NR1D1 modulator: 2; HGIII-sPLA2 inh: 2

Results for CCCC1CCc2c(sc(NC(=O)c3cccs3)c2C(N)=O)C1 (stereo not drawn) ?
bovine MsrA act: -2; NR1D1 modulator: 26*; MsrA inhibitor: 0; ASAP1 GAP inh: 6; HGIII-sPLA2 inh: 4; ARFGAP1 inh: 6; Rev-erbA confirm: 7

Results for CCCCCC(=O)O[C@]1(C(C)=O)CCC2C3CCC4=CC(=O)CC[C@]4(C)C3CC[C@@]21C (stereo partly drawn) ?
NR1D1 modulator: -5

Results for O=c1[nH]cnc2c1sc1nc(-c3ccccc3)c3c(c12)CCCC3 ?
bovine MsrA act: -3; NR1D1 modulator: 18*; MsrA inhibitor: 1; ASAP1 GAP inh: 5; HGIII-sPLA2 inh: -7; ARFGAP1 inh: -3; Rev-erbA confirm: 9

How did O=C1c2cccc3c(O)ccc(c23)C(=O)N1c1ccc(Cl)cc1 do in these assays?
bovine MsrA act: -2; NR1D1 modulator: 60*; MsrA inhibitor: 1; ASAP1 GAP inh: 6; HGIII-sPLA2 inh: -229; ARFGAP1 inh: -4; Rev-erbA confirm: 53*; RORg counter: 9.4*

Results for NC(CCc1ccccc1)c1csc(NC(=O)NCC2CCCCC2)n1 (stereo not drawn) ?
bovine MsrA act: 1; NR1D1 modulator: 9; MsrA inhibitor: -3; ASAP1 GAP inh: -1; HGIII-sPLA2 inh: 8; ARFGAP1 inh: 8
